Data on twelve compounds can be found in ChEMBL document CHEMBL1123625, “Synthesis and antitumor activity of tropolone derivatives. 6. Structure-activity relationships of antitumor-active tropolone and 8-hydroxyquinoline derivatives” (J Med Chem, 1987).

Assay [1] deals with Mus musculus. The experiment in a line: Antitumor activity against leukemia P388 cell line in mice was determined at 400 mg/kg intraperitoneal dose; IA means inactive. The arrangement: dose 400 mg/kg. The assay is classed as functional, organism-based. In outline: (§1)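 Mice bearing leukemia P388, dosed intraperitoneally; activity read out as % T/C.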
The nature of assay [2]: Antitumor activity was determined by the ability to inhibit KB cell growth. The assay is classed as functional, cell-based. Particulars: Homo sapiens. In outline:
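KB cell growth inhibition, reported as IC50 in μg/mL.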

Assay [3] relates to Mus musculus. The experiment in a line: Antitumor activity against leukemia P388 cell line in mice was determined at 100 mg/kg intraperitoneal dose. The assay is classed as functional. In outline:
as §1

Assay [4] concerns Mus musculus. The experiment in a line: Antitumor activity against leukemia P388 cell line in mice was determined at 400 mg/kg intraperitoneal dose. Type of assay: functional. An outline of the steps: as §1
For assay [5], the system named is Mus musculus. The experiment in a line: Antitumor activity against leukemia P388 cell line in mice was determined at 50 mg/kg intraperitoneal dose. Type of assay: functional. An outline of the steps: as §1
Assay [6] has as its system Mus musculus. The experiment in a line: Antitumor activity against leukemia P388 cell line in mice was determined at 25 mg/kg intraperitoneal dose. The assay is classed as functional. An outline of the steps:
as §1

The subject of assay [7] is Mus musculus. The experiment in a line: Antitumor activity against leukemia P388 cell line in mice was determined at 12.5 mg/kg intraperitoneal dose. The assay is classed as functional. An outline of the steps: as §1
Assay [8] deals with Mus musculus. The experiment in a line: Antitumor activity against leukemia P388 cell line in mice was determined at 10 mg/kg intraperitoneal dose. The assay is classed as functional. An outline of the steps: as §1
Assay [9] relates to Mus musculus. The experiment in a line: Antitumor activity against leukemia P388 cell line in mice was determined at 3.1 mg/kg intraperitoneal dose. Type of assay: functional. In outline:
as §1

The subject of assay [10] is Mus musculus. The experiment in a line: Antitumor activity against leukemia P388 cell line in mice was determined at 6.3 mg/kg intraperitoneal dose. Type of assay: functional. In outline:
as §1

Assay [11] concerns Mus musculus. The experiment in a line: Antitumor activity against leukemia P388 cell line in mice was determined at 40 mg/kg intraperitoneal dose. Type of assay: functional. An outline of the steps:
as §1

Assay [12] has as its system Mus musculus. The experiment in a line: Antitumor activity against leukemia P388 cell line in mice was determined at 20 mg/kg intraperitoneal dose. Type of assay: functional. An outline of the steps: as §1
Assay [13] relates to Mus musculus. The experiment in a line: Antitumor activity against leukemia P388 cell line in mice was determined at 2.5 mg/kg intraperitoneal dose. Type of assay: functional. An outline of the steps:
as §1

In brackets after ≈: the same amount, converted by molar mass. Activity calls are given as the source filed them. The rule behind the calls is not given here.

By T/C is commonly meant the result in the treated group divided by that in the control group, in per cent. As usually defined, the IC50 is the midpoint of a concentration-inhibition curve. Lower therefore signals inhibition by little substance. With `CCOC(c1ccccc1)c1ccc(C(C)C)cc(=O)c1O` (centres undefined), in [1], the T/C result was “inactive”. Moreover, the concentration for half-maximal inhibition (IC50) in assay [2] is under 0.3 µg/mL.

As for `Oc1c(C2OCCc3ccccc32)ccc2cccnc12` (centres undefined), in [1], the T/C entry was “inactive”. The compound also had a 50% inhibitory concentration (IC50) in assay [2] of 1.3 µg/mL (≈ 4.69 µM).

In the case of `COc1ccc(C(c2c(O)ccc3ncccc23)c2c(O)ccc3ncccc23)cc1`, the T/C entry in assay [1] is “inactive”. Further, in assay [2], the IC50 came to 17 µg/mL (≈ 41.6 µM).

Consider `CCOC(c1ccc(OC)cc1)c1c(O)ccc2ncccc12` (centres undefined), for which the T/C entry in [1] is “inactive”. This compound also showed an IC50 in [2] of 44 µg/mL (≈ 142 µM).

`CCOC(c1ccc(OC)cc1)c1ccc2cccnc2c1O` (centres undefined): the T/C in [3] is listed as 112%; in [4] it was 129%. This compound came in with an IC50 in assay [2] of 0.8 µg/mL (≈ 2.59 µM).

With `COc1ccc(C(c2ccc3cccnc3c2O)c2oc(CO)cc(=O)c2O)cc1` (centres undefined), the IC50 in assay [2] is under 0.3 µg/mL. Further, the values for the T/C in [5], in [6] and in assay [7] were 135%, 138% and 120%, respectively.

For `COc1ccc(C(c2ccc(C(C)C)cc(=O)c2O)c2ccc(C(C)C)cc(=O)c2O)cc1`, the concentration for half-maximal inhibition (IC50) in [2] was under 0.3 µg/mL. The compound further returned a T/C in assay [8] of 170%.

Turning to `COc1ccc(C(c2ccc3cccnc3c2O)c2ccc3cccnc3c2O)cc1`, the concentration for half-maximal inhibition (IC50) in assay [2] is under 0.3 µg/mL. The T/C is 164% in [7], 111% in assay [9] and 128% in [10].

Turning to `Oc1c(C(c2ccco2)c2ccc3cccnc3c2O)ccc2cccnc12`, the T/C in assay [11] was 138%; in assay [12], 120%; in assay [8], 113%. In assay [2], the IC50 was under 0.3 µg/mL.

In turn, `CC(C)c1ccc(C2OCCc3ccccc32)c(O)c(=O)c1` (centres undefined) yielded a T/C in assay [3] of 112%.

The compound `COc1ccc(C(c2ccc(C(C)C)cc(=O)c2O)c2oc(CO)cc(=O)c2O)cc1` (centres undefined) displayed a half-inhibitory concentration (IC50) in [2] of 0.5 µg/mL (≈ 1.18 µM). The T/C in [5] is 152%; in assay [6], 146%; in assay [7] it was 128%.

Take `Oc1c(C(c2cccs2)c2ccc3cccnc3c2O)ccc2cccnc12`: the T/C is reported as 136% in assay [12], 108% in assay [13] and 125% in assay [8]. The IC50 in assay [2] is under 0.3 µg/mL.
